From PubChem BioAssay
Calls of active or inactive are those of the source.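 Rule for the calls, unless noted: active = a full or partial loss of lipid-probe fluorescence in the fish gall bladder, intestine or both, judged by eye; inactive = no fluorescence loss, or compound toxic to the fish.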

Legend:
[1] = inhibitors of TNFa-induced NFkB p65 translocation, primary screen, imaging, HUVEC, MLSMR starter and 10KST1 sets (AID 438;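 active = inhibition above 20% together with a positive visual image hit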;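 note: compound added about 3h40 before a 20 min TNFalpha stimulation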;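 for inhibition: signal is the nuclear over cytoplasmic p65 intensity ratio per well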); settings: HUVEC TNFa-induced p65 nuclear translocation; cell count: measured here: nuclei count (cytotoxicity indicator), at 2.08 µM; inhibition: at 2 µM, stronger effect = higher value, 0% TNFa-plus-vehicle, 100% no-TNFa wells
[2] = endothelial E-selectin expression blockers – imaging, HUVEC, immunofluorescence, MLSMR starter and 10KST1 sets, primary screen (AID 487;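 active = visually confirmed hit in the image check and inhibition above 20%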;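 for inhibition: signal is fraction of cell area covered by stained E-selectin grains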;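 for nuclei count: 100% = median nuclei count of all wells on the same plate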); settings: HUVEC TNFalpha-induced E-selectin immunofluorescence imaging, at 2 µM; inhibition: stronger effect = higher value; nuclei count: measured here: cell number, toxicity
[3] = Primary imaging screen for DUSP6 inhibitors that restore phospho-Erk in transfected HeLa cells, chemical complementation (AID 609;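 active = compounds giving at least 50% inhibition in the cell-based MKP-3 phosphatase rescue imaging test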;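 for inhibition: phospho-Erk level distribution per well compared with pooled transfected vehicle control wells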); settings: HeLa MKP-3 transfected, phospho-Erk imaging KS statistic, at 10 µM, cells stimulated with TPA for 15 min
[4] = target: Dual specificity protein phosphatase 6 (Homo sapiens) (UniProt Q16828); test: as above; settings: HeLa MKP-3 transfected, phospho-Erk imaging KS statistic; at 10 µM; stronger effect = higher value; cells stimulated with TPA for 15 min
[5] = target: Voltage-gated potassium channel subunit beta-2 (Rattus norvegicus) (UniProt P62483); test: inhibitors of rat Kvbeta2 reductase activity – biochemical, NADPH fluorescence, primary screen (AID 622;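 active = fluorescence slope higher than the sample average by over 3 SD, cut at about -0.22 in these data, passing the limit was not always enough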;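 note: slope of raw intensity against log time taken from 70 to 1610 s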); settings: recombinant KvBeta, 4-cyanobenzaldehyde reduction, at 10 µM, stronger effect = higher value
[6] = target: Voltage-gated potassium channel subunit beta-2 (Rattus norvegicus) (UniProt P62483); test: enhancers of rat Kvbeta2 NADPH turnover – biochemical, NADPH fluorescence, primary screen (AID 623;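 active = NADPH fluorescence slope more negative than the mean of all samples by about 3 SD, 99.7% confidence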;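 note: fluorescence intensity change per second fitted from 20 to 320 s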); settings: Recombinant KvBeta, NADPH fluorescence decrease slope, 10 min; at 10 µM; stronger effect = lower value
[7] = target: Muscarinic acetylcholine receptor M4 (Homo sapiens) (UniProt P08173); test: M4-linked GIRK flux change, two-sided – cell-based, HEK293 M4/GIRK, thallium flux, BTC-AM, M4 allosteric agonist project, primary screen (AID 625;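 active = fluorescence slope after compound addition differing from the mean of all tested samples at 99.7% confidence, mostly higher but some lower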;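 note: thallium influx through GIRK channels coupled to M4 in HEK293 cells with BTC-AM dye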); settings: at 10 µM, actives lie on both sides
Summary of the method: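 Material: HEK293 cells with M4 receptor and GIRK channels; Times: cells overnight at 37 °C, BTC-AM loading 1 h, reads 2 min total; Technique: kinetic BTC-AM fluorescence sampled at 1 Hz, 10 s pre-addition baseline; Read-out basis: slope over 15–24 s of trace normalized to starting intensity; Controls: carbachol positive, DMSO negative.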

[8] = inhibitors of larval lipid processing in zebrafish, primary screen, whole organism, PED6 fluorescence, gall bladder and intestine (AID 686); settings: Zebrafish larvae PED6 lipid processing, fluorescence scoring; screened at 20 µM (by protocol);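 note: larvae 5 to 7 days old with five fish per well; signal comes from phospholipase A2 cleavage of quenched PED6 carried via bile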
Summary of the method: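 Incubation: overnight exposure of larvae to compound plus PED6 / Test system: live zebrafish larvae aged 5-7 days, whole organism / Amount: 5 larvae per well / Read-out basis: visual per-well fluorescence inhibition score / Signal: visual fluorescence microscopy scoring of gall bladder, gut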

[9] = loss of swimming-algae plug formation – whole organism, Chlamydomonas reinhardtii, WT vs cilia-less mutant, absorbance, 96-well, primary screen (AID 463189;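 active = inhibition at or above 50% relative to wild type and mutant plate controls; inactive = inhibition below 50%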;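 note: 0% = wild type cc124 cells in DMSO and 100% = ciliumless bld1 mutant cells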); settings: Chlamydomonas reinhardtii gravitaxis, OD600 absorbance, 2 days; at 10 µM; stronger effect = higher value
[10] = measured here: cell density z-score
[11] = measured here: nuclear c-Myc green intensity z-score
[12] = measured here: nuclear pErk red intensity z-score, stronger effect = higher value

Chain of Dual specificity protein phosphatase 6 (Homo sapiens) (Q16828 whole entry, looked up): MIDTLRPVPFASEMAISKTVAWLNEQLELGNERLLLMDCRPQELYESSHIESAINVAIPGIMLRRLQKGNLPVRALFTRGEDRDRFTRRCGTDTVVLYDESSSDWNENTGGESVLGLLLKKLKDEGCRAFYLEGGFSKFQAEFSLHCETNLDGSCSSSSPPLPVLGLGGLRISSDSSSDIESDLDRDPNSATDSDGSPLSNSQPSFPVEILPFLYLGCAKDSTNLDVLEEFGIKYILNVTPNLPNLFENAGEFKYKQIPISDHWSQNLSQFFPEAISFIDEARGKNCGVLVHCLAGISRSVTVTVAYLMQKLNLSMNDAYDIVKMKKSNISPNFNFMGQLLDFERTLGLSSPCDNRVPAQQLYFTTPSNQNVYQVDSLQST
Chain of Muscarinic acetylcholine receptor M4 (Homo sapiens) (P08173 whole entry, looked up): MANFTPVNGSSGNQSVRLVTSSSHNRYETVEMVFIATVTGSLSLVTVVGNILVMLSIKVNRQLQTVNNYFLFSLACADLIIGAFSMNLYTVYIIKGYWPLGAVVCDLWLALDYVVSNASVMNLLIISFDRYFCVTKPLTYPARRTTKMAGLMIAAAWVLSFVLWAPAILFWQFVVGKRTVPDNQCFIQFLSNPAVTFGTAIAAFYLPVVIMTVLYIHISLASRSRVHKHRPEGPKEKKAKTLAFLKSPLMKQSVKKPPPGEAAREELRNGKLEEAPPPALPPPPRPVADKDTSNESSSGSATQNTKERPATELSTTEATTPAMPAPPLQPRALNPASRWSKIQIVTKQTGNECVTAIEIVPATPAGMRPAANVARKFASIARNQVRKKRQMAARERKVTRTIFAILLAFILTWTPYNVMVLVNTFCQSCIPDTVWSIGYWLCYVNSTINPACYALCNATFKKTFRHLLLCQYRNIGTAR
Chain of Voltage-gated potassium channel subunit beta-2 (Rattus norvegicus) (P62483 whole entry, looked up): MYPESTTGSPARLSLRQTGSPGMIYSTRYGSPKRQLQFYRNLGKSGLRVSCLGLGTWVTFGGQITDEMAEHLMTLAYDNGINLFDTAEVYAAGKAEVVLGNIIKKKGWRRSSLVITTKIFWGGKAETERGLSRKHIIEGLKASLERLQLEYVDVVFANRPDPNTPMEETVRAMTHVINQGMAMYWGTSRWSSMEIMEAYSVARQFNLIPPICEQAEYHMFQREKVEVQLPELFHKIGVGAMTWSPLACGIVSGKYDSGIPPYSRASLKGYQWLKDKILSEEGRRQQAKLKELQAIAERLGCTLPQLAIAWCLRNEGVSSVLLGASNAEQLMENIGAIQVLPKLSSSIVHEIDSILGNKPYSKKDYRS

Compound | cell count [1] | inhibition [1] | inhibition [2] | nuclei count [2] | z-score [3, 10] | z-score [3, 11] | z-score [3, 12] | inhibition [4] | fluorescence slope [5] | NADPH fluorescence slope [6] | fluorescence slope [7] | outcome [8] | inhibition [9]
CCC(=NC(CC)CO)C1=C(O)CC(C)(C)CC1=O (configuration not stated) | 686 | -11.6% (inactive) | -103% (inactive) | 171% | 0.537 | -0.145 | 1.26 | -13.3% (inactive) | -0.519 (inactive) | -8.5e-05 (inactive) | 0.00583 (inactive) | inactive | -0.04% (inactive)
CCOC(=O)Cc1[nH]nc2c1C(c1cc(OC)ccc1OC)C(C#N)=C(N)O2 (configuration not stated) | 591 | -5.3% (inactive) | -13.2% (inactive) | 140% | 1.07 | 1.02 | 0.992 | 21% (inactive) | -0.503 (inactive) | -5.8e-05 (inactive) | 0.00642 (inactive) | inactive | -4.63% (inactive)
CCN(CC)CCCN1C(=O)C(=O)/C(=C(/O)c2ccc3c(c2)CC(C)O3)C1c1ccncc1 (configuration not stated) | 613 | -2.6% (inactive) | -3.9% (inactive) | 154% | 1.2 | -0.776 | -1.04 | 19.4% (inactive) | -0.478 (inactive) | -4.1e-05 (inactive) | 0.00593 (inactive) | inactive | 17% (inactive)
CCOC(=O)c1[nH]c2ccccc2c1NC(=O)CN(C)C | 656 | 2.2% (inactive) | -136% (inactive) | 180% | 0.955 | 0.5 | -0.213 | 7.93% (inactive) | -0.476 (inactive) | -4.7e-05 (inactive) | 0.00584 (inactive) | inactive | -6.18% (inactive)
Cc1ccccc1-n1c(=O)/c(=C\c2ccco2)s/c1=C(/C#N)C(=O)Nc1ccccc1 | 677 | -5.8% (inactive) | -17.2% (inactive) | 151% | 0.299 | -0.624 | -0.976 | 9.37% (inactive) | -0.475 (inactive) | -4.4e-05 (inactive) | 0.00343 (inactive) | inactive | -0.051% (inactive)
CN1Cc2c(N3CCOCC3)nc(SCc3ccccc3)c(C#N)c2CC1(C)C | 524 | -3.1% (inactive) | -101% (inactive) | 134% | -1.78 | -0.223 | -1.03 | -0.584% (inactive) | -0.496 (inactive) | -7.5e-06 (inactive) | 0.00495 (inactive) | inactive | 17.9% (inactive)
O=c1c2ccccc2ncn1Cc1ccco1 | 682 | -8.5% (inactive) | -74.2% (inactive) | 138% | -0.419 | -1.56 | 0.938 | -15.1% (inactive) | -0.449 (inactive) | -3.2e-05 (inactive) | 0.00462 (inactive) | inactive | 14.3% (inactive)
Cc1cc(NCCNC2=CC(=O)CCC2)nc2ccccc12 | 473 | -10.2% (inactive) | -41.3% (inactive) | 148% | -0.963 | 1.28 | -0.176 | -3.97% (inactive) | -0.431 (inactive) | -4.6e-05 (inactive) | 0.0072 (inactive) | inactive | -12.8% (inactive)
C=CC[N+](C)(C)CCCNC(=O)/C=N/O | 665 | -3.3% (inactive) | -22.3% (inactive) | 164% | 0.15 | -0.161 | -1.51 | -9.53% (inactive) | -0.482 (inactive) | -4.6e-05 (inactive) | 0.00537 (inactive) | inactive | -5.25% (inactive)
O=C(NCCCn1ccnc1)c1cccnc1 | 412 | -1% (inactive) | -143% (inactive) | 187% | -0.692 | 0.968 | -0.483 | 5.65% (inactive) | -0.459 (inactive) | -0.000144 (inactive) | 0.00592 (inactive) | inactive | 0.663% (inactive)
Cc1ccc(NC(=O)Cn2nc(C)c3ccccc3c2=O)cc1 | 576 | -1.6% (inactive) | -60.9% (inactive) | 134% | 1 | -0.268 | 1.91 | 9.07% (inactive) | -0.496 (inactive) | -0.000121 (inactive) | 0.00582 (inactive) | inactive | -6.33% (inactive)
C=CCNc1nc(N2CCCCC2)c(C#N)c2c1CN(Cc1ccccc1)CC2 | 504 | -15.8% (inactive) | -82.3% (inactive) | 127% | 0.348 | -0.299 | -0.89 | -9.53% (inactive) | -0.473 (inactive) | -5.4e-05 (inactive) | 0.00373 (inactive) | inactive | 0.584% (inactive)
Clc1ccc(-n2ncc3c(NCc4cccs4)ncnc32)cc1 | 615 | -9.4% (inactive) | -52.5% (inactive) | 125% | 0.539 | 0.108 | 0.0803 | 11.4% (inactive) | -0.385 (inactive) | -2.1e-05 (inactive) | 0.00704 (inactive) | inactive | 42.7% (inactive)
Cn1c(Cl)nc2c1c(=O)n(Cc1cccc(Br)c1)c(=O)n2C | 691 | -8.5% (inactive) | -97.4% (inactive) | 169% | -1.75 | 0.296 | 0.815 | 3.97% (inactive) | -0.507 (inactive) | -1.8e-05 (inactive) | 0.00593 (inactive) | inactive | -10.8% (inactive)
FC(F)(F)c1cccc(-n2cccc2/C=N/n2cnnc2)c1 | 415 | -3.1% (inactive) | 39.9% (inactive) | 140% | -1.39 | 0.953 | 1.88 | -0.608% (inactive) | -0.438 (inactive) | -0.00012 (inactive) | 0.00494 (inactive) | inactive | 13.6% (inactive)
CNc1oc(-c2ccccc2Cl)nc1C#N | 368 | 4.3% (inactive) | 23.8% (inactive) | 79.3% | 0.949 | -0.665 | 0.059 | 3.56% (inactive) | -0.594 (inactive) | -4.5e-05 (inactive) | 0.00508 (inactive) | active; weak signal in gallbladder and intestine | 19.9% (inactive)
CCC(C)Nc1nc(OC)nc(N(C)C#N)n1 (configuration not stated) | 675 | 7.6% (inactive) | -32.5% (inactive) | 130% | 0.721 | 0.541 | 0.135 | -9.53% (inactive) | -0.431 (inactive) | -5.5e-05 (inactive) | 0.00571 (inactive) | inactive | 3.27% (inactive)
O=C(NCc1ccccc1)C1C(=O)N(Cc2ccccc2)C(=O)C1C1(O)CCCC1 (configuration not stated) | 653 | -2.4% (inactive) | -17.9% (inactive) | 108% | -0.94 | 0.675 | 0.754 | -13.3% (inactive) | -0.508 (inactive) | -2.1e-05 (inactive) | 0.00572 (inactive) | inactive | -5.5% (inactive)
CCOC(=O)c1c(C)oc2ccc(OCC(=O)C(C)(C)C)cc12 | 668 | -6% (inactive) | -24.4% (inactive) | 124% | 0.82 | -1.27 | 0.55 | 20.2% (inactive) | -0.435 (inactive) | -5.9e-05 (inactive) | 0.00509 (inactive) | inactive | -8.35% (inactive)
CCOc1ccc(NC(=O)CSC2=C(C#N)C(c3ccc4c(c3)OCO4)CC(=O)N2)cc1 (configuration not stated) | 639 | 0.6% (inactive) | 75.3% (inactive) | 140% | 0.00899 | -0.0485 | -0.833 | -6.06% (inactive) | -0.47 (inactive) | -5.2e-05 (inactive) | 0.00582 (inactive) | inactive | 14.4% (inactive)
Cn1c(NCC(O)c2ccccc2)nc2c1c(=O)n(Cc1ccc(Cl)cc1)c(=O)n2C (configuration not stated) | 676 | 8.4% (inactive) | -18% (inactive) | 103% | -0.206 | 0.674 | -0.257 | -9.53% (inactive) | -0.423 (inactive) | -4.1e-05 (inactive) | 0.00426 (inactive) | inactive | 8.04% (inactive)
COc1ccc(C2C(C#N)=C(C)NC3=C2C(=O)c2ccccc23)cc1 (configuration not stated) | 678 | 0.7% (inactive) | -27.5% (inactive) | 145% | 1.09 | 1.69 | -1.69 | 21.8% (inactive) | -0.5 (inactive) | -4.8e-05 (inactive) | 0.00419 (inactive) | inactive | -2.6% (inactive)
C=CCOc1ccc(/C(O)=C2/C(=O)C(=O)N(CCCN3CCOCC3)C2c2ccc(OC)cc2)cc1 (configuration not stated) | 409 | -10.2% (inactive) | -115% (inactive) | 131% | 0.861 | -1.19 | 0.613 | 14% (inactive) | -0.455 (inactive) | -0.000145 (inactive) | 0.00475 (inactive) | inactive | 25.3% (inactive)
Cc1cc2ccccc2cc(C)c1=O | 388 | -6.2% (inactive) | -120% (inactive) | 168% | 1.48 | 0.00969 | -1.01 | -0.584% (inactive) | -0.453 (inactive) | -9e-05 (inactive) | 0.00444 (inactive) | inactive | -12% (inactive)
